E coli Lon inh: inhibitors of E. coli Lon protease, primary screen, biochemical, fluorescence polarization. purified E. coli Lon protease. inhibition, % at 7.94 µM. actives 0.42% (n = 360,000); in the data active = inhibition above about 13%, passing the limit was not always enough
TDP2 absorb: human TDP2 enzyme inhibitors, primary screen, biochemical, epi absorbance, recombinant enzyme | inhibition, % at 12.8 µM | actives 0.34% (n = 370,000) | T5PNP hydrolysis, p-nitrophenol absorbance 415 nm;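 active = inhibition above the mean of all tested compounds plus 3 SD, set per campaign, cut at about 25% in these data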
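Incubation: 2 h at 37 °C; Test system: recombinant human TDP2; Quantity: enzyme 120 nM; Read-out basis: percent inhibition; Medium: 50 mM Tris-HCl pH 7.5 with Mg2+, KCl, DTT, BSA; Repeats: single replicate; Compound: 12.8 µM single point, 1% DMSO; Signal: epi absorbance; Reagent: 5 mM T5PNP chromogenic substrate; Benchmarks: no-enzyme high, DMSO-plus-enzyme low.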
GSTO1 counter: inhibitors of recombinant GSTO1, primary screen, counter-screen for RBBP9 inhibitor project, biochemical, fluorescence polarization; inhibition, % at 5.96 µM; activity-based probe fluorescence polarization; Glutathione S-transferase omega-1 (Homo sapiens), P78417; actives 1.1% (n = 300,000); AID 1974, 2009;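 active = inhibition above the campaign mean inhibition plus 3 SD, cut at about 35% in these data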
PAD4 FP inh: human PAD4 inhibitors, primary screen, biochemical, fluorescence polarization, 1536-well format; recombinant PAD4, RCA probe fluorescence polarization; inhibition, % at 6.36 µM; actives 0.41% (n = 330,000);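 active = percent inhibition above a cutoff equal to the mean of all tested compounds plus 3 SD, cut at about 15% in these data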
Target sequence (Q9UM07 whole entry, looked up): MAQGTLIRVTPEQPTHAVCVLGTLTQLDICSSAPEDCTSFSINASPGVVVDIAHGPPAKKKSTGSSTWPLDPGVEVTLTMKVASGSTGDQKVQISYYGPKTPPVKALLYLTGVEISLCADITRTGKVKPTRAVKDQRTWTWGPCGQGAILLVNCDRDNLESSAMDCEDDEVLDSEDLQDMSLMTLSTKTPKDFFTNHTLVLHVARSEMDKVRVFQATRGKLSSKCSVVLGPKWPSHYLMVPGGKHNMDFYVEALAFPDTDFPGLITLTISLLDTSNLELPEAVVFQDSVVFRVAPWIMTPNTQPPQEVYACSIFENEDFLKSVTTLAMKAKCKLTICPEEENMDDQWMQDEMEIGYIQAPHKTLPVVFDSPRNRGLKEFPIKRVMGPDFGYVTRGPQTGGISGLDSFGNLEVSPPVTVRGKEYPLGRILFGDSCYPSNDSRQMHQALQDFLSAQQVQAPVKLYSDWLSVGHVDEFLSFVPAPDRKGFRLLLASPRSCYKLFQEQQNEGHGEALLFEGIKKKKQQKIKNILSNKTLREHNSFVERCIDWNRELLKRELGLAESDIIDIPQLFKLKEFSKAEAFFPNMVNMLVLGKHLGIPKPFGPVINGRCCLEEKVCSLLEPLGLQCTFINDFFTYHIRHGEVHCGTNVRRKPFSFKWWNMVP
PRMT1 FP inh: PRMT1 methyltransferase inhibitors, primary screen, biochemical, fluorescence polarization; AID 652257, 2013; actives 1.3% (n = 370,000); inhibition, % at 2.79 µM; recombinant PRMT1, activity-based probe fluorescence polarization; Protein arginine N-methyltransferase 1 (Homo sapiens), Q99873;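 active = inhibition above about 21% made by adding two undisclosed values, limit read from the data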
GSTO1 inh conf: GSTO1 inhibitor hit confirmation, counter-screen for RBBP9 inhibitor project, biochemical, fluorescence polarization, triplicate. inhibition, % at 5.96 µM. actives 54% (n = 2,400). shares compounds with GSTO1 counter. recombinant GSTO1, probe fluorescence polarization;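 active = inhibition above the primary screen's cutoff, its mean inhibition plus 3 SD, cut at about 35% in these data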;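 also: loss of polarization as inhibitors block binding of rhodamine sulfonate ester activity probe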
GSTO1 recomb ABPP: inhibitors of purified human GSTO1, late-stage follow-up, biochemical, gel ABPP, SE-Rh probe, percent inhibition; shares compounds with GSTO1 counter; recombinant GSTO1, gel ABPP SE-Rh probe fluorescence; inhibition, % at 1 µM; actives 30% (n = 130);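 active = inhibition of the enzyme GSTO1 above about 75%, limit read from the data; inactive = inhibition below that limit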
Numbers stand for hits; n = inactive; x = not tested or not shown. This is a sample that favours compounds with a hit; in the whole collection about 2.5% have one here.

SMILES	E coli Lon inh	TDP2 absorb	GSTO1 counter	PAD4 FP inh	PRMT1 FP inh	GSTO1 inh conf	others
Cc1c(-c2n[nH]c(=S)n2-c2ccc(Br)cc2)nnn1-c1ccc(Cl)cc1	n	n	x	x	n	x
Cc1cc(C)cc(C(O)c2ncc(-c3ccc(F)cc3)[nH]2)c1 (stereo unspecified)	n	x	x	x	x	x
COc1ccc(C=Nn2c(-c3ccc(F)cc3)n[nH]c2=S)cc1OCc1ccccc1	x	n	x	x	n	x
Cc1cc(C)n(/N=C\c2c(O)ccc3ccccc23)c(=O)c1C(N)=O	n	n	43	n	n	n
O=C(Nc1ccc(F)cc1)OCc1cn(Cc2ccc(F)cc2F)nn1	x	n	x	x	n	x
CC(C)CN1C(=O)[C@@]2(CC(=O)N(C)C2c2ccccc2)c2cc(-n3cc(CCCC#N)nn3)ccc21 (stereo partly specified)	x	n	x	x	n	x
Cc1ccc(/C=C2\SC(=S)N(CCC(=O)NNC(=O)c3cccnc3)C2=O)cc1	n	n	39	n	n	n
O=C1Nc2ccccc2N2CCCC12 (stereo unspecified)	x	x	69	n	x	77
O=C(NN1C(=O)/C(=C/c2cccs2)SC1=S)c1ccccc1	n	x	n	n	x	x
COC(=O)CSc1nnc(-c2ccc(NS(=O)(=O)c3ccc(Cl)s3)cc2)o1	x	n	x	x	n	x
CCOC(=O)C1=C(N)Oc2cc(C)[nH]c(=O)c2C1c1ccncc1 (stereo unspecified)	n	n	n	n	n	x
CCc1c(-c2ccccc2F)ncn1Cc1cccc(-c2ccccc2)c1	x	n	x	x	n	x
CC(=O)Nc1ccc(OCC(C)CN2CCC(C(O)(c3ccccc3)c3ccccc3)CC2)cc1 (stereo unspecified)	x	n	x	x	n	x
COC(=O)Cc1c(C)[nH]n(-c2cc(Cl)cc(Cl)c2)c1=O	n	n	47	n	n	n
O=C1/C(=N\S(=O)(=O)c2cccs2)C([n+]2cccc(Cc3ccccc3)c2)=C([O-])c2ccccc21	n	x	87	n	x	83
CCOC(=O)NC[C@@]1(C(=O)OC)CC(=O)N(C)[C@@H]1c1ccccc1	x	n	x	x	n	x
Oc1ccc(/C=N/Nc2ccc(Cl)nn2)c(O)c1O	n	n	71	n	58	n
O=[N+]([O-])c1ccc(O)c(C=Nc2cccc3ccccc23)c1	n	n	51.9	n	n	n
O=C(NCCc1ccc(O)c(O)c1)C1COc2ccccc2O1 (stereo unspecified)	n	n	55.0	n	n	n
CCN(CC)c1ccc2c(O)cc(=O)oc2c1	n	n	54	n	n	n
O=C(CN1CCN(c2ccc(O)cc2)CC1)Nc1ccccc1C(=O)NCCc1ccccc1	n	n	x	n	n	x
CCCCCCCCN1CN2Cc3ccc(C)cc3C2CS1(=O)=O (stereo unspecified)	x	n	x	x	n	x
O=c1ccc2cc(S(=O)(=O)N3CCOCC3)ccc2o1	n	n	42	n	n	n
O=C(Cc1cc(=O)[nH][nH]1)N/N=C/C(Cl)=C/c1ccccc1	n	n	54	n	n	n
CCOC(OCC)c1cn(Cc2ccc3c(c2)C(=O)c2ccccc2C3=O)nn1	x	n	n	n	n	x
O=C(CCl)N1N=C(c2ccco2)CC1c1ccco1 (stereo unspecified)	n	n	90	n	38	97
COc1ccc(S[C@]2(C(=O)NCC(C)C)CC(=O)N[C@@H]2c2ccc(OC)cc2)cc1	x	n	x	x	n	x
Oc1ccc(NCc2ccccc2OCc2ccccc2)cc1	n	n	84	n	n	n

Bioassay records as filed in PubChem BioAssay.
